Results taken from ChEMBL document CHEMBL1122069, “Double-head haptens. Synthesis of and experimentally induced contact sensitivity to substances containing two unrelated haptens, pyrocatechol and alpha-methylene-gamma-butyrolactone, in the same molecule” (1982).

Legend:
Assay type in all cases: functional
[1] = organism: Cavia porcellus; assay: Open epicutaneous test (OET) was conducted using 0.72 M compound deposited on a circular shaved flank of guinea pig sensitized by mono […] (19); erythema plus swelling going well beyond test area.
Summary of the method: (§1)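 Guinea pigs sensitized by an injection repeated 4 times on alternate days, followed by 15 days rest before open epicutaneous challenge. Controls received intradermal 1:1 FCA-saline emulsion on alternate days, five injections in all. Irritation thresholds were first set on FCA-injected controls using the elicitation procedure. Read-out was average skin reaction and number of sensitive animals.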

[2] = organism: Cavia porcellus; assay: Results of Open epicutaneous test (OET) in guinea pigs sensitized by mixture of mono […] (18) and (19) and expressed as No. of sensitive animals out of 8 animals tested; summary of the method: as §1
[3] = organism: Cavia porcellus; assay: Open epicutaneous test (OET) was conducted using 0.72 M compound deposited on a circular shaved flank of guinea pig sensitized by mono […] (18); no reaction; summary of the method: as §1
[4] = organism: Cavia porcellus; assay: Open epicutaneous test (OET) was conducted using 0.72 M compound deposited on a circular shaved flank of guinea pig sensitized by mixture of mono […] (18) and (19); erythema on the test area; summary of the method: as §1
[5] = organism: Cavia porcellus; assay: Results of Open epicutaneous test (OET) in guinea pigs sensitized by bi […] (3) and expressed as No. of sensitive animals out of 8 animals tested; summary of the method: as §1
[6] = organism: Cavia porcellus; assay: Results of Open epicutaneous test (OET) in guinea pigs sensitized by mono […] (18) and expressed as No. of sensitive animals out of 8 animals tested; summary of the method: as §1
[7] = organism: Cavia porcellus; assay: Results of Open epicutaneous test (OET) in guinea pigs sensitized by mono […] (19) and expressed as No. of sensitive animals out of 8 animals tested; summary of the method: as §1
[8] = organism: Cavia porcellus; assay: Open epicutaneous test (OET) was conducted using 0.72 M compound deposited on a circular shaved flank of guinea pig sensitized by double […] (3); no reaction; summary of the method: as §1
[9] = organism: Cavia porcellus; assay: Open epicutaneous test (OET) was conducted using 0.72 M compound deposited on a circular shaved flank of guinea pig sensitized by mono […] (19); no reaction; settings: in the assay text read “0.072 M” for “0.72 M”; summary of the method: as §1
[10] = organism: Cavia porcellus; assay: Open epicutaneous test (OET) was conducted using 0.72 M compound deposited on a circular shaved flank of guinea pig sensitized by bi […] (3); erythema on the test area; settings: in the assay text read “0.072 M” for “0.72 M”; summary of the method: as §1
[11] = organism: Cavia porcellus; assay: Open epicutaneous test (OET) was conducted using 0.72 M compound deposited on a circular shaved flank of guinea pig sensitized by mono […] (18); erythema on the test area; summary of the method: as §1

SMILES | Average skin reaction [1] | No. of sensitive animals [2] | Average skin reaction [3] | Average skin reaction [4] | No. of sensitive animals [5] | No. of sensitive animals [6] | No. of sensitive animals [7] | Average skin reaction [8] | Average skin reaction [9] | Average skin reaction [10] | Average skin reaction [11]
C=C1CC(CCCCCCc2cccc(OC)c2OC)OC1=O (centres undefined) | 2.6 | 8 | 0 | 1.1 | 0 | 0 | 8 | 0 |  |  | 
C=C1CC(CCCCCCc2cccc(O)c2O)OC1=O (centres undefined) |  | 8 | 0.2 | 0.9 | 6 | 3 | 1 |  | <0.1 | 0.9 | 
CC1CC(CCCCCCc2cccc(O)c2O)OC1=O (centres undefined) |  | 8 |  | 1.1 | 6 | 7 | 0 |  | 0 | 0.8 | 1.4
